# Only some compounds are listed: those with a hit (about 1.5% of all), similar ones and a draw of the others.
# PG9 binder – PG9 antibody binding by small molecule | TR-FRET gp120-PG9 antibody binding | inhibition, % at 6.7 µM | hit rate 0.43% among 360,000 | AID 624416; in the data active = inhibition above about 8.5%
# NR2E3 ag-1 – activates human photoreceptor nuclear receptor NR2E3. inhibition of corepressor binding, % at 4.78 µM. GST-NR2E3/biotin-RetCOR TR-FRET, 1536-well. hit rate 0.12% among 320,000. Q9Y5X4;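 active = percent inhibition above the cutoff of mean plus 3 SD of all tested compounds, set per screening campaign, cut at about 20% in these data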;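 also: 0% = DMSO wells and 100% = biotin wells as full block of FRET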
#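 Assay system: NR2E3–RetCOR corepressor complex. Quantity: 1.35 nM GST-NR2E3. Buffer or medium: pH 7.5 Tris-based buffer. Reagent: biotinylated RetCOR corepressor at 7 nM final. Schedule: 5 h at 4 °C. Detection: TR-FRET, emission read at 617 and 671 nm. Replicates: one well per compound, singlicate testing.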
# NR2E3 ag-2 – activates human NR2E3 receptor; Q9Y5X4; CHO-S Gal4-NCOR/VP16-NR2E3 two-hybrid, luciferase; inhibition of corepressor binding, % at 3.98 µM; hit rate 0.35% among 360,000;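 active = inhibition above the mean of all tested compounds plus 3 SD, cut at about 70% in these data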;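 also: 0% = DMSO with NR2E3 transfected cells and 100% = cells lacking NR2E3 construct; higher means lower luciferase signal from less NR2E3 corepressor binding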
# NR1D1 modulator – Rev-erb alpha (human) modulation; P20393; Rev-erbα–FITC-DNA binding, fluorescence polarization, 90 min; activity, % at 10 µM; hit rate 0.79% among 370,000; AID 1259318;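 active = activity above about 14%, limit read from the data; passing the limit was not always enough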;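 also: 0% = DMSO wells with 35 nM protein and 100% = DMSO wells with 750 nM protein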
# Target sequence (P20393 whole entry, looked up): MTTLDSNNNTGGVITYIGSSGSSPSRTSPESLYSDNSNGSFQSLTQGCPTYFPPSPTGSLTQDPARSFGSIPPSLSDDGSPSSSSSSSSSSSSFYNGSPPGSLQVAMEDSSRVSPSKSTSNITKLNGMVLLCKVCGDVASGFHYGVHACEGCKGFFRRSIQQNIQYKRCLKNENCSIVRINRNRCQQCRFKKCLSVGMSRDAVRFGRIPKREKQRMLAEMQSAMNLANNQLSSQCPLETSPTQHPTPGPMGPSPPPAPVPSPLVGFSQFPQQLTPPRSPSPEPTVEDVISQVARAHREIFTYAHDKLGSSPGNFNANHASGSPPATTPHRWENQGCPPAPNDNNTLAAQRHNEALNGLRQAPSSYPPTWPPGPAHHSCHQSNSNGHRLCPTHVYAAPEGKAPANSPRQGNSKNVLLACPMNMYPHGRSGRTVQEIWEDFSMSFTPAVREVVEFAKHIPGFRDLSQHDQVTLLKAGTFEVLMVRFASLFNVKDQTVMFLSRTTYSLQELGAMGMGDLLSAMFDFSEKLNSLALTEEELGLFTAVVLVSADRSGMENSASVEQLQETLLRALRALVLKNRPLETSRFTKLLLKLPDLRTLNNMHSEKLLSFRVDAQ
# Rev-erbA confirm – confirmation of modulators of human Rev-erb alpha DNA binding; shares compounds with NR1D1 modulator; Rev-erb alpha FITC-DNA binding, fluorescence polarization, 90 min; activation, % at 25 µM; hit rate 61% among 3,000;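 active = activation at or above a set limit, or at least 3 SD above the negative control mean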;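 also: 0% = 35 nM protein with DMSO and 100% = 750 nM protein high control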
# RORg DNA counter – counter-screen for Rev-erb alpha modulators: RORgamma DNA binding. purified RORgamma protein-FITC-DNA binding, fluorescence polarization. hit rate 8% among 910. shares compounds with NR1D1 modulator. IC50, µM;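 active = Compounds whose fitted half-maximal concentration for disrupting protein-DNA binding is below 10 micromolar; the record names Rev-erb in its text, so the target is in doubt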
# Numbers without * were called inactive; i = inactive; / = no result shown.
SMILES,PG9 binder,NR2E3 ag-1,NR2E3 ag-2,NR1D1 modulator,Rev-erbA confirm,others
C=CCc1c(C)c(C#N)c2nc3ccccc3n2c1N1CCCCC1,-2.8,0.1,-8.8,42.9*,5.8,
COc1ccc(C(=O)Nc2nc(-c3ccccc3)c(C(C)=O)s2)c(OC)c1,1.7,-1.7,-36.0,24.8*,14.9,
c1ccc(Cn2ccc3ccc(-c4ccc5ccn(Cc6cccc(Oc7ccccc7)c6)c5c4)cc32)cc1,/,/,/,0.3,/,
Cc1cccc2cc(C#N)c(NCCNC(=O)NC3CCCCC3)nc12,1.1,-1.5,0.8,62.2*,31.2*,RORg DNA counter=>40
Cc1cccc(OCC(=O)NC(=S)Nc2ccccc2N2CCOCC2)c1C,-1.3,1.2,-16.9,40.0*,3.6,
CO[C@H]1C[C@H](O[C@H]2[C@H](C)[C@@H](OC3O[C@H](C)C[C@H](N(C)C)[C@H]3OC(C)=O)[C@@H](C)C[C@]3(CO3)C(=O)[C@H](C)[C@@H](OC(C)=O)[C@@H](C)[C@@H](C)OC(=O)[C@@H]2C)O[C@@H](C)[C@@H]1OC(C)=O (stereo not given in full),/,/,/,0.0,/,
CC(C)CCNC(=O)c1ccc(Cn2c(=S)[nH]c3ccccc3c2=O)cc1,4.0,1.5,-24.7,28.9*,26.0*,
COc1ccc(OC)c(-c2csc(NC(=O)c3ccc4c(c3)OCO4)n2)c1,-1.9,3.3,-45.4,48.8*,50.6*,RORg DNA counter=i
Cc1cccc(Cn2cc(CN3CC(N(C)CCCOC(=O)c4cc(C)cc(C)c4)CS3(=O)=O)nn2)c1 (stereo not given),/,/,/,-1.9,/,
CCOc1ccc(-n2c(SCC(=O)Nc3ccccc3-c3ccccc3)nnc2-c2cccs2)cc1,/,/,/,-4.4,/,
CC1(C)Cc2c(c(N3CCCC3)nc3sc(C(=O)Nc4ccccc4)c(N)c23)CO1,1.3,-1.4,-123.7,50.0*,43.6*,RORg DNA counter=i
COc1ccc(CCNCC(O)COc2cccc(C)c2)cc1OC (stereo not given),/,/,/,-2.8,/,
Cc1ccc(C)c(N2CCN(S(=O)(=O)c3ccc(-c4ccc(=O)[nH]n4)o3)CC2)c1,-2.6,-3.1,-15.5,33.2*,11.8,
O=C1COc2ccc(C(=O)CSc3nnc(Cc4ccccc4)o3)cc2N1,5.7,-18.1,-30.6,17.7*,20.7*,
Cc1oc2c(cc(NS(=O)(=O)c3cccs3)c3ccccc32)c1C(=O)OC(C)C,-3.0,1.4,5.5,50.4*,71.5*,
CC(C)c1ccc(S(=O)(=O)c2nnn3c2nc(NCC2CCCO2)c2ccccc23)cc1 (stereo not given),/,-2.6,10.5,/,/,
O=C(Cn1cc(C(F)(F)F)cc(Cl)c1=O)NCc1ccc(Cl)cc1Cl,4.3,3.1,-27.1,38.8*,55.8*,RORg DNA counter=>40
CCOC(=O)c1nnn2c1nc(Nc1cccc(C(F)(F)F)c1)c1ccccc12,-1.9,1.1,2.1,48.9*,38.3*,RORg DNA counter=>40
Cc1ccc(-c2nc3ncccc3o2)cc1NC(=O)CC(C)C,-0.9,-1.2,-7.6,6.3,/,
Cc1ccc2[nH]cc(/C=C/c3cc[n+](C)cc3)c2c1,-21.3,/,-36.9,232.2*,142.0*,RORg DNA counter=>40
Fc1cccc(CNC2CCC23CCC(c2ccccc2)CC3)c1 (stereo not given),/,/,/,11.5,/,
O=C(NCC1COc2ccccc2O1)c1ccc(NC(=O)c2c(Cl)cccc2Cl)cc1 (stereo not given),/,/,/,4.8,/,
COCCCNC(=O)C[C@H]1C[C@@]2(C(=O)OC)C(=C[C@H](C(C)C)O[C@@H]2C2CC2)N(Cc2ccco2)C1=O,/,/,/,-3.6,/,
CCCn1c(N)c(C(=O)CSc2nc3ncc(Cl)cc3[nH]2)c(=O)n(C)c1=O,2.9,3.6,-13.1,65.7*,17.0*,
C[C@H](O)[C@@H]1CN2CCc3ccc(N4CCOCC4)cc3[C@@H]2C[C@@H]1N(C)C(=O)c1ccccc1F,/,/,/,1.5,/,
SMILES,PG9 binder,NR2E3 ag-1,NR2E3 ag-2,NR1D1 modulator,Rev-erbA confirm,others
c1ccc(Nc2nc(-c3ccccn3)cs2)cc1,-2.9,2.3,-28.0,-0.8,/,
CCCCN1C(=O)N2Cc3ccccc3C2CS1(=O)=O (stereo not given),/,/,/,-0.3,/,
COc1cccc(-n2nnnc2SCC(=O)Nc2ccc3c(c2)OCCO3)c1,1.9,-1.0,-5.2,30.3*,46.0*,RORg DNA counter=i
Cc1cc(NC(=O)CSc2nc3c(C)c(C)ccc3cc2C)no1,-1.8,-2.5,16.4,24.6*,15.1,
CC(=O)NC(=S)Nc1ccc(-c2nc3ccc(C)cc3s2)cc1,-1.1,4.2,-141.2,12.0,/,
C[C@@H]1CN([C@@H](C)COC(=O)C(C)(C)C)C(=O)c2cc(NC(=O)Nc3ccccc3)ccc2O[C@@H](C)CCCCO[C@H]1CN(C)S(=O)(=O)c1ccc(F)cc1,/,/,/,-0.3,/,
O=C(c1ccc(Cl)c(Cl)c1)N1CCN(c2ccnc3cc(Cl)ccc23)CC1,/,/,/,3.2,/,
N#Cc1cc2cc3c(cc2nc1SCC(=O)N1CCCC1)OCCO3,/,-0.8,-82.1,/,/,
COP(=O)(OC)C(Cc1ccccc1)NC(=O)CNC(=O)OCc1ccccc1 (stereo not given),/,/,/,3.7,/,
COc1ccccc1-n1cc(-c2ccc(Br)cc2)[nH]c1=S,-0.8,0.1,-22.9,3.4,/,
Cc1ccccc1OCCCc1c(C)n[nH]c1C,-3.7,-0.2,0.3,-1.1,/,
O=C(CNC(=O)c1sc2ccccc2c1Cl)NCc1ccccc1,-8.7,-7.8,-37.2,22.1*,11.3,
O=c1ccc(-c2ccc(S(=O)(=O)N3CCCCC3)o2)n[nH]1,-0.2,-0.9,-5.3,-5.1,/,
C/C=C/C(=O)N1CCC(C(=O)NCC2COc3ccccc3O2)CC1 (stereo not given),/,/,/,-8.7,/,
COC(=O)Cn1c(=NC(=O)c2cccc(OC)c2)sc2cc(OC)ccc21,0.0,0.7,-47.8,31.0*,22.9*,
CCOc1ccccc1NC(=O)c1cnc2n(c1=O)CCS2,0.2,-0.4,-7.7,45.9*,37.9*,RORg DNA counter=>40
O=C(CSc1nc(C2CCCCC2)nc2ccccc12)NCc1ccc2c(c1)OCO2,0.2,4.9,-5.8,19.6*,15.9,
CCOC(=O)c1cc(-c2ccccc2)sc1NC(=O)CN1C(=O)NC(CC)(c2ccccc2)C1=O (stereo not given),6.7,3.9,-18.5,46.6*,30.6*,
Cc1sc2nc(C(C)(C)C)oc(=O)c2c1C,/,2.1,6.4,-1.6,/,
O=C(Cc1ccccc1)NC1CCCc2c1cnn2-c1ccc(F)cc1F (stereo not given),/,/,/,3.2,/,
OCCCNc1nnc(-c2ccccc2)c2ccccc12,-0.5,3.8,-58.2,-8.6,/,
COc1cc(NC(=O)CSc2nc3ccccc3cc2C)c(C(=O)O)cc1OC,-2.3,0.6,-22.3,-3.5,/,
COC(=O)[C@]12C[C@H](CC(=O)NCCCN3CCCC3=O)C(=O)N(Cc3ccc(Cl)cc3Cl)C1=C[C@H](C(C)(C)C)O[C@@H]2C,/,/,/,4.2,/,
N#Cc1cc2cc3c(cc2nc1SCC(=O)OC1CCCCC1)OCO3,0.5,1.0,-17.0,78.7*,38.2*,
CC(=O)CSc1nc2cc3c(cc2cc1C#N)OCCO3,-6.7,-0.2,-131.2,20.2*,19.7*,
COc1ccc(C(C(=O)N(C)C2CCCC2)N(Cc2ccc(F)cc2)C(=O)c2cc(C)on2)cc1OC (stereo not given),/,/,/,-1.3,/,
